Published values of several laboratories.
Compare with care: the assays were run in different laboratories.

SMILES	technique	species	sample	route	dose	setting	Tmax
c1ccc(-c2nc(N3CCC(c4ccccn4)C3)c3ccccc3n2)nc1 (stereo not shown)	–	female BALB/c mouse	plasma	oral	50 mg/kg	–	78 min
CN1CCC[C@H](CN2c3ccccc3Sc3ccccc32)C1.Cl	–	mouse	plasma	oral	64 mg/kg	single dose	120 min
COc1ccc2c3c1O[C@H]1C[C@@H](OC(=O)c4ccccc4)C=C[C@@]31CCN(C)C2	–	mouse	blood	intravenous	3 mg/kg	–	3 min
Cc1cc(NC(=O)c2cccc3cc(-c4cccc5[nH]nc(N)c45)ccc23)ccc1F	–	male CD-1 mouse	plasma	oral	10 mg/kg	–	60 min
COc1nc(-c2cc(C)c(N[C@@H](C)c3cc(F)cc(F)c3)nn2)ccc1-n1cnc(C)c1	–	male CD-1 mouse	plasma	oral	5 mg/kg	single dose	60 min
CCc1ccc(Cc2cc([C@@H]3O[C@H](CO)[C@@H](O)[C@H](O)[C@H]3O)cc3c2CCC3)cc1	–	male C57BL/6 mouse	plasma	oral	1 mg/kg	–	30 min
CNC(=O)[C@H](Cc1c[nH]cn1)NC(=O)CN(CCCc1ccccc1)CC(=O)O	–	male C57BL/6 mouse	plasma	intraperitoneal	30 mg/kg	–	10 min
Cc1cc(Nc2ccc3ccccc3c2)n2ncnc2n1	–	male Swiss mouse	plasma	oral	50 mg/kg	single dose	30 min
Cc1noc([C@H](Cc2c[nH]cn2)NC(=O)CN(CCCc2ccccc2)CC(=O)O)n1	–	male C57BL/6 mouse	plasma	intraperitoneal	30 mg/kg	–	10 min
COc1nc(-c2cc(C)c(N[C@@H](C)c3c(F)cc(F)cc3F)nn2)ccc1-n1cnc(C)c1	–	male CD-1 mouse	plasma	oral	5 mg/kg	single dose	120 min
OC[C@H]1O[C@@H](c2ccc(Cl)c(Cc3ccc(O[C@H]4CCOC4)cc3)c2)[C@H](O)[C@@H](O)[C@@H]1O	–	CD-1 mouse	plasma	intravenous	5 mg/kg	–	4.8 min
COc1ccc(C(O)COc2ccc(-c3csc(-c4ccc(OCC(O)c5ccc(OC)c(OC)c5)cc4)n3)cc2)cc1OC (stereo not shown)	–	C57BL/6 mouse	plasma	oral	10 mg/kg	–	60 min
CC(C)(C)c1ccc(O)c(CN(Cc2cc(C(C)(C)C)ccc2O)C2CCC(NC(N)=O)CC2)c1 (stereo not shown)	–	male C57BL/6 mouse	plasma	oral	10 mg/kg	single dose	30 min
Cc1ccc2cncc(N3CCc4c(cc(Cn5ccnc5)cc4-c4cn(C)nc4C(F)(F)F)C3=O)c2c1	–	male CD-1 mouse	plasma	oral	10 mg/kg	–	18 min
CSc1cc(Oc2ccnc3[nH]c(=O)cnc23)ccc1NC(=O)Nc1cc(C(C)(C)C)nn1-c1ccccc1	–	BALB/c mouse	plasma	intravenous	2 mg/kg	–	60 min
O=C(c1cc2cc(F)ccc2[nH]1)c1c[nH]c2c(F)cccc12	–	female mouse	plasma	intraperitoneal	6 mg/kg	–	~15 min
NC(=O)c1cc(Oc2ccc(NC(=O)Nc3ccc(Cl)c(C(F)(F)F)c3)c(F)c2)cc[n+]1[O-]	–	mouse	plasma	oral	10 mg/kg	single dose	450 min
CN1C(=O)c2ccccc2[S@+]([O-])c2ccc(C(=O)NCCc3cccs3)cc21	–	male C57BL/6 mouse	plasma	intraperitoneal	30 mg/kg	single dose	15 min
Cc1ccc(NC(=O)c2ccc(CN3CCN(C)CC3)cc2)cc1Nc1nccc(-c2cncc(-c3oncc3C)c2)n1	–	male C57BL/6 mouse	plasma	oral	100 mg/kg/day	–	240 min
COc1cc(C(=O)N2CCC(N3CCN(C)CC3)CC2)ccc1Nc1ncc2c(n1)N(C)c1ccccc1C(=O)N2C	–	mouse	plasma	oral	10 mg/kg	–	60 min

SMILES	technique	species	sample	route	dose	setting	Tmax
NC[C@@H]1O[C@H](O[C@H]2[C@@H](O)[C@H](O[C@@H]3[C@@H](O)[C@H](N)C[C@H](N)[C@H]3O[C@H]3O[C@H](CO)[C@@H](O)[C@H](O)[C@H]3N)O[C@@H]2CO)[C@H](N)[C@@H](O)[C@@H]1O	–	male BALB/c mouse	plasma	oral	500 mg/kg	–	60 min
O=S(=O)(c1ccc(-c2ccc3nccc(Nc4ccncn4)c3c2)cc1)N1CCOCC1	–	female BALB/c mouse	brain	intraperitoneal	10 mg/kg	–	15 min
CS(=O)(=O)CCNCc1ccc(-c2ccc3ncnc(Nc4ccc(OCc5cccc(F)c5)c(Cl)c4)c3c2)o1	–	nude mouse	plasma	oral	200 mg/kg	single dose	480 min
CC(C)c1cnn2c(NCc3ccccc3)cc(NC[C@H]3CCNC[C@@H]3O)nc12	–	male CD-1 mouse	plasma	oral	–	–	120 min
Cc1ncsc1-c1ccc(CNC(=O)[C@@H]2C[C@@H](O)CN2C(=O)[C@@H](NC(=O)CCCCCCCCCCCC(=O)NCCCCC#Cc2cccc(-c3nn(-c4nc(C(=O)O)cs4)c(CC4CC4)c3Cc3ccc(S(N)(=O)=O)cc3)c2)C(C)(C)C)cc1	–	male Swiss mouse	plasma	intraperitoneal	5 mg/kg	single dose	480 min
CNC(=O)c1cc(OC)cc2c(N3CCc4c(cc(Cn5ccnc5)cc4-c4cn(C)nc4C(F)(F)F)C3=O)ccnc12	–	male CD-1 mouse	plasma	oral	50 mg/kg	–	48 min
Cc1cc(Nc2ccc(S(F)(F)(F)(F)F)cc2)n2ncnc2n1	–	male Swiss mouse	plasma	oral	100 mg/kg	single dose	120 min
CNCCN(C)c1cc(C#N)cc(CCc2cc(C)cc(N)n2)c1	–	male BALB/c mouse	brain	oral	10 mg/kg	–	240 min
CCc1cc(C(=O)NC)c2nccc(N3CCc4c(cc(Cn5ccnc5)cc4-c4cn(C)nc4C(F)(F)F)C3=O)c2c1	–	male CD-1 mouse	plasma	oral	150 mg/kg	–	30 min
C=CC(=O)N1CC2CC(n3nc(-c4ccc(C(=O)Nc5ccccn5)cc4)c4c(N)ncnc43)CC2C1 (stereo not shown)	–	SCID mouse	plasma	oral	3 mg/kg	–	15 min
CCCc1c(C2CCCCN2CCN2CCOCC2)[nH]c2cc(OC(F)(F)F)ccc12 (stereo not shown)	–	male mouse	plasma	oral	30 mg/kg	–	60 min
COc1ccc2nccc(N3CCc4c(cc(Cn5ccnc5)cc4-c4cn(C)nc4C(F)(F)F)C3=O)c2c1	–	male CD-1 mouse	plasma	oral	10 mg/kg	–	42 min
CC1(C)CC[C@]2(C(=O)O)CC[C@]3(C)C(=CC[C@@H]4[C@@]5(C)C[C@@H](O)[C@H](OC(=O)/C=C/c6ccc(O)cc6)C(C)(C)[C@@H]5CC[C@]43C)[C@@H]2C1 (relative stereo)	–	mouse	plasma	intraperitoneal	85 µmol/kg	single dose	30 min
COc1nc(-c2cc(C)c(N[C@@H](C)c3ccc(F)cc3)nn2)ccc1-n1cnc(C)c1	–	male CD-1 mouse	plasma	intravenous	1 mg/kg	single dose	4.98 min
Cc1cc(C)cc(NC(=O)c2cnn(-c3ccc(C(C)C)cc3)c2C2CCNCC2)c1	–	SCID mouse	plasma	oral	50 mg/kg	single dose	~300 min
CCc1cc(OC)c2nccc(N3CCc4c(cc(Cn5ccnc5)cc4-c4cn(C)nc4C(F)(F)F)C3=O)c2c1	–	male CD-1 mouse	plasma	oral	150 mg/kg	–	30 min
[Cl-].c1csc([I+]c2cccs2)c1	–	mouse	plasma	intraperitoneal	–	–	≤ 1 min
CC(C)(C)c1cc(NC(=O)Nc2ccc(Oc3ccnc4[nH]c(=O)cnc34)cc2F)n(-c2ccccc2)n1	–	BALB/c mouse	plasma	oral	10 mg/kg	–	30 min
CC=Cc1ccc(O)c(OC)c1	–	mouse	plasma	intranasal	100 mg/kg	–	5 min
COc1cc(/C=C/C(=O)CC(=O)/C=C/c2ccc(O)c(OC)c2)ccc1O	HPLC	Swiss mouse	plasma	oral	2 g/kg	–	120 min
